# CYP2C9 inh: blockers of cytochrome P450 2C9 activity – biochemical, luminescence, ADME assay, primary screen. P11712. CYP2C9 Supersomes, luciferin-H conversion. inhibition, % at 5 µM. 20% of 96,000 active. AID 777, 2007;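 active means blocking of liver enzyme CYP2C9 beyond about 50% at 5 µM, limit read from the data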
# CYP2C19 inh: blockers of cytochrome P450 2C19 activity – biochemical, luminescence, ADME assay, primary screen; CYP2C19 Supersomes, luciferin-H EGE luminescence, 30 min; inhibition, % at 5 µM; 21% of 96,000 active;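 active means CYP2C19 inhibition above a set limit at 5 µM in the primary screen, cut at about 50% in these data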
# Target sequence (P33261 whole entry, looked up): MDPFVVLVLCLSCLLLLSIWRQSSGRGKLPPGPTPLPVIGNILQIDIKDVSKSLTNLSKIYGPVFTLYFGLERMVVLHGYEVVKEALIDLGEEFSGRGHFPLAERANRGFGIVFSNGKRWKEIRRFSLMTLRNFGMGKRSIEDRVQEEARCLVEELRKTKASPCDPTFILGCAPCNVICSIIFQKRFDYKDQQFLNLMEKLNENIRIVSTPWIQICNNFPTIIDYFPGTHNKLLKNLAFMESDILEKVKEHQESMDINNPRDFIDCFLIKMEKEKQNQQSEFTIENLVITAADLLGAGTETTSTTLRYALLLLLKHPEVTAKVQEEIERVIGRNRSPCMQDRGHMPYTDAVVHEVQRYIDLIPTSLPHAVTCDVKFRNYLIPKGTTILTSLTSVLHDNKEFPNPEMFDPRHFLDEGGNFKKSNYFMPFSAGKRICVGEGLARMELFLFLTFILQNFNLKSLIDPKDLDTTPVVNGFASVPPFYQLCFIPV
# E coli WT exp: growth inhibitors of wild-type E. coli, primary screen, strain BW25113, expanded library, OD600 | OD600 absorbance | growth inhibition, % at 100 µM | 0.15% of 98,000 active;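 active means growth inhibition above about 50% at one test dose, limit read from the data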;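 further: growth measured after 20 h incubation at 37 °C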
# CYP2C19 act: human CYP2C19 activators, primary screen, biochemical, luminescence | Cytochrome P450 2C19 (Homo sapiens), P33261 | recombinant CYP2C19, luciferin-H EGE luminescence; stronger effect = higher value; 0 = fully inhibited enzyme, 1 = untreated enzyme | activation factor at 5 µM | 96,000 tested, under 10 active;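 active means activation factor of at least 2 at 5 µM in the primary screen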
# tolC growth inh: growth inhibitors of E. coli tolC mutant, primary screen, strain BW25113 ΔtolC::kan, 384-well. OD615. growth inhibition, % at 10 µM (by protocol). 2.2% of 65,000 active. AID 573, 2007;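 active means growth inhibition at or above a cutoff equal to the mean over every tested compound plus 3 SD, cut at about 60% in these data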;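 further: growth measured after 20 h incubation at 37 °C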
#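 Signal: optical density read at 615 nm; Assay system: E. coli ΔtolC::kan strain BW25113; Times: 20 h incubation with compound, 37 °C; Dosing: 10 µM final, single dose.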
# CYP2C9 activ: human CYP2C9 activators, primary screen, biochemical, luminescence | AID 1024, 2008 | 1.4% of 96,000 active | activation factor at 5 µM | Cytochrome P450 2C9 (Homo sapiens), P11712 | recombinant CYP2C9, luciferin-H conversion; stronger effect = higher value; factor 1 = untreated enzyme, 0 = blocked;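 active means activation factor of 2 or more for CYP2C9 at a 5 µM dose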
# Numbers stand for hits; i = inactive; nt = no result given. The list is not random: actives were taken first. Their share in the collection is about 29%.
SMILES,CYP2C9 inh,CYP2C19 inh,E coli WT exp,CYP2C19 act,tolC growth inh,CYP2C9 activ
Cc1cc(C)c2c(-n3cccc3)c(C(=O)NNS(=O)(=O)c3ccccc3)sc2n1,96.5,i,i,i,nt,i
CCOC(=O)N1CCC(NC(=O)CCc2c(C)nc3c(c(C)nn3-c3ccccc3)c2C)CC1,nt,nt,nt,nt,i,nt
O=C(c1ccc2c(c1)OCO2)N1CCN(c2ccc(Cl)cc2)CC1,88.8,97.3,i,i,i,i
Cn1c(NCCCO)nc2c(c1=O)C1(CCCCC1)Cc1ccccc1-2,83,78,i,i,i,i
CCC(C)(C(=O)NC1CCCC1)N(Cc1ccco1)C(=O)c1ccc2c(c1)OCO2 (stereo not drawn),i,i,i,i,i,i
CCN(CC)CCCNC(=O)c1cc(-c2ccc(O)cc2)on1,i,i,i,i,i,2.3
O=C(c1cc(-c2ccc3c(c2)OCO3)on1)N1CCN(c2ccccc2)CC1,50.5,i,i,i,i,i
COc1ccccc1OCC(=O)Nc1oc(-c2ccccc2)c(-c2ccccc2)c1C#N,85,i,i,i,i,i
CCOC(=O)CSC1=C(C#N)C(c2ccc(C)cc2)C(C(=O)OC)C(=O)N1 (stereo not drawn),i,54,i,i,i,i
C/C(CC(=O)Nc1ccc(OCc2ccccc2)cc1)=N\NC(=O)C(=O)Nc1ccccc1C,i,i,i,i,nt,i
N/C(=N\OC(=O)c1cccc(F)c1)c1ccccc1,i,i,i,i,nt,i
N#Cc1cc(C(=O)c2cc(Br)ccc2O)cn(C2CCCCC2)c1=O,i,i,i,i,nt,i
O=C(N/N=C/C=C/c1ccccc1)c1cc2c(ccc3ccccc32)o1,i,i,i,i,nt,i
O=C(NC(NC1CCS(=O)(=O)C1)C(Cl)(Cl)Cl)c1ccc(Br)cc1 (stereo not drawn),i,i,i,i,nt,i
CC(CN1CCCCC1)OC(=O)C1c2ccccc2Oc2ccccc21 (stereo not drawn),i,71.6,i,i,nt,i
Cc1ccc(C2CN(c3ccccc3)CC2C(=O)c2ccc(F)cc2)cc1 (stereo not drawn),i,i,i,i,nt,i
CC(C)(C)NC(=O)NC(=O)COC(=O)c1ccco1,i,i,i,i,i,i
COc1ccc(N(CC(=O)N2CCCC(C)C2)S(=O)(=O)c2c(C)nn(C)c2C)cc1 (stereo not drawn),i,53,i,i,i,i
CCCn1c(=O)[nH]c(=O)c2c1nc(-c1ccc3c(c1)OCCO3)n2CCN1CCOCC1,i,i,i,i,i,i
COc1cc(/C=N/NC(=O)C2c3ccccc3Oc3ccccc32)ccc1O,53,i,i,i,nt,i
Cc1csc(NC(=O)CSc2nncn2C)n1,i,i,i,i,i,i
CCOC(=O)CNC(=O)CSc1nnc(-c2ccccc2OC)n1CC,i,i,i,i,i,i
Cn1c(CCC(=O)Nc2ccc(N3CCOCC3)cc2)nc(=O)c2ccccc21,i,i,i,i,i,i
Cc1ccc(-n2c(SCC(=O)Nc3ccc4c(c3)OCCO4)nnc2-c2ccco2)cc1,i,i,i,i,i,i
Cc1sc(NC(=O)CSc2nnc(COc3ccccc3)n2C)c(C#N)c1C,i,i,i,i,i,i
SMILES,CYP2C9 inh,CYP2C19 inh,E coli WT exp,CYP2C19 act,tolC growth inh,CYP2C9 activ
Cc1ccc2nc(Nc3ccc4[nH]c(=O)[nH]c4c3)c(-n3nc(C)cc3C)nc2c1,i,i,i,i,i,i
O=C(CSc1nc2ccccc2s1)CSc1nc2ccccc2s1,i,i,i,i,nt,i
O=C(COc1cccc(C(F)(F)F)c1)Nc1ccc(S(=O)(=O)N2CCCC2)cc1,i,i,i,i,63.7,i
CN(C(=O)c1cccs1)c1ccccc1C(=O)O,i,i,i,i,i,i
Cc1c(C#N)c2ccccc2n1CC(=O)NCC1CCCO1 (stereo not drawn),i,i,i,i,i,i
CCCCCOC(=O)C1=C(C)Nc2nnnn2C1c1ccccc1Cl (stereo not drawn),i,i,i,i,nt,i
Cn1c(CNC2CCCCC2)c(C#N)c2ccccc21,i,55,i,i,nt,i
CCOC(=O)c1sc2nc(SCC#N)n(CCCN3CCCC3=O)c(=O)c2c1C,78.9,55.3,i,i,i,i
Nc1nc(Cl)cc(Sc2ccc(F)cc2)n1,i,i,i,i,nt,i
COCCN1C(=O)c2oc3ccccc3c(=O)c2C1c1cccc(O)c1 (stereo not drawn),i,55.4,i,i,i,i
CC(=O)Nc1ccccc1-c1nc2ccc(C(=O)N3CCN(c4ccccc4)CC3)cc2[nH]c1=O,i,i,i,i,i,i
CC1CCCC(C)N1C(=O)CN1C(=O)C(C)(C)Oc2ccc(C(=O)NC3CCCC3)cc21 (stereo not drawn),i,i,i,i,i,i
COc1ccc(-c2ccnc3nc(Sc4ncc(C(F)(F)F)cc4Cl)nn23)cc1,51.6,i,i,i,nt,i
O=C1CC2C(CC(OC(=O)c3ccc(-c4ccccc4)cc3)C2CO)O1 (stereo not drawn),72,i,i,i,nt,i
CCc1nc(N)c(C#N)c(-c2ccc(OC)c(OC)c2)c1C,i,i,i,i,i,i
O=C(Cn1c(NCCO)nc2ccccc21)c1ccco1,i,i,i,i,i,i
O=S(=O)(C/C(=C/CO)S(=O)(=O)c1ccccc1)c1ccccc1,i,i,i,i,i,i
COc1cc(CC(=O)OCC(=O)Nc2ccc(S(=O)(=O)N3CCCC3)cc2)cc(OC)c1OC,60.8,i,i,i,i,i
CC(CCc1ccco1)NC(=O)Cn1ncc2c1-c1ccccc1OC2 (stereo not drawn),67,80,i,i,i,i
O=S1(=O)C=C(SCc2ccc(Cl)c(Cl)c2)Nc2ccccc21,71.0,68.5,i,i,nt,i
Cc1cc(NC(=O)COC(=O)c2cccc(S(=O)(=O)N3CCOCC3)c2)no1,i,i,i,i,i,i
O=C(CSc1ccccc1C(=O)NCCCN1CCCC1=O)NCc1ccco1,i,i,i,i,i,i
CCOC(=O)CC(=O)CSc1nc(-c2ccc3c(c2)OCO3)cc(C(F)(F)F)c1C#N,52.7,i,i,i,nt,i
O=C(Nc1ccccc1N1CCN(C(=O)c2ccc(Cl)cc2)CC1)c1ccc2c(c1)OCO2,83.9,89.9,i,i,i,i
O=C(NCc1ccco1)c1ccc(Cn2c(=O)c3ccccc3n(Cc3ccc(Cl)cc3)c2=O)cc1,86.2,76.1,i,i,nt,i
SMILES,CYP2C9 inh,CYP2C19 inh,E coli WT exp,CYP2C19 act,tolC growth inh,CYP2C9 activ
Cc1[nH]c(=O)c(C#N)c(C)c1Br,i,i,i,i,i,i
Cc1cccc(NC(=O)COc2ccc3oc4c(c3c2)CCCC4)n1,85,51,i,i,nt,i
COc1cc(OC)c(NC(=O)c2c(-c3ccccc3)noc2C)cc1Cl,i,i,i,i,i,i
COc1cccc(N(CC(=O)Nc2ccccc2C)S(C)(=O)=O)c1,i,62.9,i,i,i,i
O=S(=O)(Nc1ccc(-n2cccc2)cc1)c1ccc(Cl)cc1Cl,100,100,i,i,nt,i
O=C(c1ccc(CS(=O)(=O)c2ccc(Br)cc2)o1)N1CCN(c2ncccn2)CC1,80.9,56.1,i,i,i,i
COc1ccc2[nH]c(=O)c(CNC3CCCCC3)cc2c1,i,i,i,i,i,i
COc1cc(CNn2nnnc2N)cc(Br)c1OCc1c(Cl)cccc1Cl,i,i,i,i,nt,i
CCOC(=O)Cc1[nH]nc2c1C(c1cccc(OC)c1OC)C(C#N)=C(N)O2 (stereo not drawn),i,i,i,i,i,i
CC1(C)Cc2nc3sc4c(SCC(=O)NCc5ccco5)ncnc4c3cc2CO1,64,i,i,i,i,i

# Source: PubChem
